From ChEMBL document CHEMBL3784976 (J Med Chem, 2016)
Active and inactive are the calls of the source. The rule behind the calls is not given here.

How the values were obtained:
MDR1 (human) = experiment: Efflux ratio of apparent permeability from basolateral to apical side over apical to basolateral side in MDCK cells expressing human MDR1 after 120 mins by LC-MS/MS analysis; type: ADME, cell-based, Canis lupus familiaris; conditions: dog
Method in brief: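 Efflux ratio taken as Papp B→A / Papp A→B, measured in MDR1-transfected MDCK cells against MDCK vector-control cells.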

[1] = target: Transient receptor potential cation channel subfamily M member 8 (Rattus norvegicus) (UniProt Q8R455); experiment: Antagonist activity at rat TRPM8 assessed as inhibition of icilin-induced Ca2+ influx up to 10 uM preincubated for 2.5 mins followed by icilin addition measured for 1 min by luminescence assay
Chain of Transient receptor potential cation channel subfamily M member 8 (Rattus norvegicus) (Q8R455 whole entry, looked up): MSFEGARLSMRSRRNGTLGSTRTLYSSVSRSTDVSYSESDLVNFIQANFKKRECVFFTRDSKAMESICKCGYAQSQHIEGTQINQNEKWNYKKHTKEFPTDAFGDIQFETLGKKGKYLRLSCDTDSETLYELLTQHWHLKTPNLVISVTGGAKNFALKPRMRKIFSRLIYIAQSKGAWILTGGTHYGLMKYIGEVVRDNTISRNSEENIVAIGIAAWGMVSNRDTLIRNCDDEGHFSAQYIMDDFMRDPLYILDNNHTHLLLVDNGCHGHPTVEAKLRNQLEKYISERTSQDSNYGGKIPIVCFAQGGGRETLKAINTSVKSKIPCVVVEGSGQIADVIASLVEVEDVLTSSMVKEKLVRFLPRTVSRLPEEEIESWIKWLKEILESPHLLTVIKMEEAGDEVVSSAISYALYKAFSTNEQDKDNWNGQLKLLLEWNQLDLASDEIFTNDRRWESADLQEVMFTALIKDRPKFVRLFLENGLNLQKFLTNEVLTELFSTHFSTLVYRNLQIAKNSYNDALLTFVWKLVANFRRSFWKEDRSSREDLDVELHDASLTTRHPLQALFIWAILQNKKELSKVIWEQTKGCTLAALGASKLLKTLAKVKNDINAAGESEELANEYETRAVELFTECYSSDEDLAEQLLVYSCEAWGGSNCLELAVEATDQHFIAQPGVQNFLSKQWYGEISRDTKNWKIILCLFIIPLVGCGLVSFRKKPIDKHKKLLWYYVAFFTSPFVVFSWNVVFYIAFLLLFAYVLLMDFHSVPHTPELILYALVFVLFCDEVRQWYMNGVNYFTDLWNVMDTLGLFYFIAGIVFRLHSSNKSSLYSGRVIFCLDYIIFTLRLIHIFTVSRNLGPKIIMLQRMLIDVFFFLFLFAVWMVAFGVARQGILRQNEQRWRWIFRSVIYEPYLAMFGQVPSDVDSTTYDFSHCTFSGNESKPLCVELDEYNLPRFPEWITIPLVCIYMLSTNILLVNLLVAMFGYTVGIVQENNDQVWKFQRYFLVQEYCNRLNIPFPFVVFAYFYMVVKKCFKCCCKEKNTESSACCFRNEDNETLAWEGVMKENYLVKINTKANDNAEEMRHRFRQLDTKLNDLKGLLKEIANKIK

Homo sapiens = species: Homo sapiens; experiment: Binding affinity to human delta 2-type opioid receptor assessed as remaining radioligand binding at 10 uM by radioligand displacement assay relative to control
[2] = target: Muscarinic acetylcholine receptor M4 (Homo sapiens) (UniProt P08173); experiment: Displacement of [3H]4-DAMP from human recombinant muscarinic M4 receptor expressed in CHO cells assessed as remaining radioligand binding at 10 uM after 60 mins by scintillation counting method relative to control; type: cell-based
Chain of Muscarinic acetylcholine receptor M4 (Homo sapiens) (P08173 whole entry): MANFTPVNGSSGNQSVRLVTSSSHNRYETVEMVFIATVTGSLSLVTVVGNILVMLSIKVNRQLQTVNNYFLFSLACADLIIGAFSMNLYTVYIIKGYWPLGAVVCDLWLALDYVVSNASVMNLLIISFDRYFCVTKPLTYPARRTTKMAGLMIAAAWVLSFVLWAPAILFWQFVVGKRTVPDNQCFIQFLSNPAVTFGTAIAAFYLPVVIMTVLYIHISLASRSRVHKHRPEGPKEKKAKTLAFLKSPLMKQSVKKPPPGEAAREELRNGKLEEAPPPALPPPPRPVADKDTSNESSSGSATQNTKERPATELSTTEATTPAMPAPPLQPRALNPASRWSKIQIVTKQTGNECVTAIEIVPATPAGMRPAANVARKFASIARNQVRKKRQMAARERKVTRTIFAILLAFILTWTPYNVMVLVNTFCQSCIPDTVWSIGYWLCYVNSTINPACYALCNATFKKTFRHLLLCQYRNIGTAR

[3] = target: Histamine H1 receptor (Homo sapiens) (UniProt P35367); experiment: Displacement of [3H]pyrilamine from human recombinant histamine H1 receptor expressed in HEK293 cells assessed as remaining radioligand binding at 10 uM after 60 mins by scintillation counting method relative to control; type: cell-based
Chain of Histamine H1 receptor (Homo sapiens) (P35367 whole entry): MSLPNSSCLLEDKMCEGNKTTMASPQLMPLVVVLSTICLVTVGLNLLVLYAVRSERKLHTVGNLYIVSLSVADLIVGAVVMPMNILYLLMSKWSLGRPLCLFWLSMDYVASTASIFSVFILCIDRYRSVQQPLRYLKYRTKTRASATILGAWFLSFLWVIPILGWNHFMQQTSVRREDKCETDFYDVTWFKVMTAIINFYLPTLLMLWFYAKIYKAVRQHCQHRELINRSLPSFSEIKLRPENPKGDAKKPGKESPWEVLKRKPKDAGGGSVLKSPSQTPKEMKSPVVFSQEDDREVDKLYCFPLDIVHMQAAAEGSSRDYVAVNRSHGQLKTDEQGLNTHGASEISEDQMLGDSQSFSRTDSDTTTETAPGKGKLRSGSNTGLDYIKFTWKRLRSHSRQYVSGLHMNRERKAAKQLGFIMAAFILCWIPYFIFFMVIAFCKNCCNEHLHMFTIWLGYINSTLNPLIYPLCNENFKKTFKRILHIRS

[4] = Ratio of unbound plasma concentration in Harlan Sprague-Dawley rat model of AITC-induced flinching at 1 mg/kg, po to IC50 for rat TRPA1 expressed in tetracycline-inducible T-REx expression system transfected CHO cells by 45Ca2+ uptake assay; type: ADME, organism-based; conditions: in vivo
Method in brief: (§1)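 Rats dosed orally at 1, 3, 10 or 30 mg/kg in 2% HPMC/1% Tween-80 vehicle. After 1 h, unbound plasma concentration measured (n = 8 per dose), intraplantar AITC (0.1%) given and flinching scored over the first minute. Unbound concentration divided by in vitro rat TRPA1 45Ca2+ IC50.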

[5] = Apparent permeability from apical to basolateral side in MDCK cells expressing control vector after 120 mins by LC-MS/MS analysis; type: ADME, cell-based, Canis lupus familiaris; conditions: dog
Plasma [6] = experiment: Unbound plasma concentration in Harlan Sprague-Dawley rat model of AITC-induced flinching at 10 mg/kg, po at 1 hr; type: ADME, organism-based; conditions: in vivo
Method in brief: (§2)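 Rats were given vehicle (2% HPMC/1% Tween-80) or compound orally at 1, 3, 10 or 30 mg/kg. After 1 h, 0.1% AITC was injected into one left ventral hind paw, and nocifensive flinching was recorded over the first minute. Unbound plasma concentration was measured at 1 h, n = 8 per dose. In vivo IC50/IC90 came from the exposure–response relationship across individual animals.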

[7] = target: D(1A) dopamine receptor (Homo sapiens) (UniProt P21728); experiment: Displacement of [3H]SCH-23390 from human recombinant dopamine D1 receptor expressed in CHO cells assessed as remaining radioligand binding at 10 uM after 60 mins by scintillation counting method relative to control; type: cell-based
Chain of D(1A) dopamine receptor (Homo sapiens) (P21728 whole entry): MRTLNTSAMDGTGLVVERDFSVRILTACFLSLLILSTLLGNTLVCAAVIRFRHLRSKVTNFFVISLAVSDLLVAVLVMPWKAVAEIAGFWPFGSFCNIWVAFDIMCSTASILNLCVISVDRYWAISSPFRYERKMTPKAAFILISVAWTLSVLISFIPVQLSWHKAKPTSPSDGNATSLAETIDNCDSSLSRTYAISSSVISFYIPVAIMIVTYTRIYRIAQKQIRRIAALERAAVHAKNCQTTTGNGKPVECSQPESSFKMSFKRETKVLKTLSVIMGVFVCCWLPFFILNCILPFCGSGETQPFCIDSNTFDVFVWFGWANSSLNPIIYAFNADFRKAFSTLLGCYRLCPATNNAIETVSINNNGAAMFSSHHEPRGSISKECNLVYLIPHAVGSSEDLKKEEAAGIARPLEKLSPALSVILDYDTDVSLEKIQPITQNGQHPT

Plasma [8] = experiment: Unbound plasma concentration in Harlan Sprague-Dawley rat model of AITC-induced flinching at 1 mg/kg, po at 1 hr; type: ADME, organism-based; conditions: in vivo; method in brief: as §2
Jurkat = experiment: Displacement of [3H]DTG from sigma receptor in human Jurkat cells assessed as remaining radioligand binding at 10 uM after 120 mins by scintillation counting method relative to control; type: cell-based
[9] = target: Transient receptor potential cation channel subfamily A member 1 (Rattus norvegicus, UniProt Q6RI86); experiment: Antagonist activity at rat TRPA1 expressed in tetracycline-inducible T-REx expression system transfected CHO cells assessed as inhibition of hypo osmolarity buffer-induced 45Ca2+ uptake preincubated for 10 mins followed by hypo osmolarity buffer addition measured after 3 mins by TopCount microplate scintillator counting method; type: cell-based
Method in brief: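 Compound given 10 min at RT in Ham's F12/15 mM HEPES/0.1% BSA, final 2.0 nM–40 μM (1:3 steps); then hypo-osmolar buffer (final 100 mOsmol) with 45Ca2+ (final 10 μCi/mL), 3 min at RT. Cells washed three times in PBS/0.1 mg/mL BSA, then scintillation counted. Hypotonic uptake = 100%, 300 mOsmol/L buffer = 0%. POC fitted to a four-parameter curve for IC50.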

[10] = Ratio of unbound plasma concentration in Harlan Sprague-Dawley rat model of AITC-induced flinching at 3 mg/kg, po to IC50 for rat TRPA1 expressed in tetracycline-inducible T-REx expression system transfected CHO cells by 45Ca2+ uptake assay; type: ADME, organism-based; conditions: in vivo; method in brief: as §1
[11] = target: Histamine H2 receptor (Homo sapiens) (UniProt P25021); experiment: Displacement of [125I]APT from human recombinant histamine H2 receptor expressed in CHO cells assessed as remaining radioligand binding at 10 uM after 120 mins by scintillation counting method relative to control; type: cell-based
Chain of Histamine H2 receptor (Homo sapiens) (P25021 whole entry): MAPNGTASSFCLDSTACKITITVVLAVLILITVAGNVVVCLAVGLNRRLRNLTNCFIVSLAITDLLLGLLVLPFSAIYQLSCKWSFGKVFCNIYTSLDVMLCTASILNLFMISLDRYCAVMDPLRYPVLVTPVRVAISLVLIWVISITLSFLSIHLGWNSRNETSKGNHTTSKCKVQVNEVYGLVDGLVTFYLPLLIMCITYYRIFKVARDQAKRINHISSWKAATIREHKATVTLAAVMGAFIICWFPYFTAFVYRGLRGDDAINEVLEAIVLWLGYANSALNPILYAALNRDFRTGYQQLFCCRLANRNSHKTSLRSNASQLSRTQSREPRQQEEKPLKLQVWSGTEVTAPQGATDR

[12] = Oral bioavailability in rat at 30 mg/kg; type: ADME, organism-based; conditions: in vivo
Method in brief: (§3)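 Rats dosed orally at 30 mg/kg, or 10 mg/kg for one analogue, in 1% Tween 80/2% HPMC/97% water with methanesulfonic acid, pH 2.2.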

[13] = Half life in rat at 0.5 mg/kg, iv administered as single dose; type: ADME, organism-based; conditions: in vivo
Method in brief: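 Single intravenous dose of 0.5 mg/kg given to rats, formulated in 100% DMSO.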

[14] = Clearance in rat at 0.5 mg/kg, iv as single dose; type: ADME, organism-based; conditions: in vivo
[15] = Half life in rat at 30 mg/kg, po; type: ADME, organism-based; conditions: in vivo; method in brief: as §3
Rattus norvegicus = species: Rattus norvegicus; experiment: Displacement of [3H]nitrendipine from L-type calcium channel dihydropyridine binding site in rat cerebral cortex assessed as remaining radioligand binding at 10 uM after 90 mins by scintillation counting method relative to control; type: tissue-based
[16] = target: Substance-P receptor (Homo sapiens) (UniProt P25103); experiment: Displacement of [125I]-Substance P LYS3 from NK1 receptor in human U373MG cells assessed as remaining radioligand binding at 10 uM after 60 mins by scintillation counting method relative to control; type: cell-based; conditions: U-373MG ATCC
Chain of Substance-P receptor (Homo sapiens) (P25103 whole entry): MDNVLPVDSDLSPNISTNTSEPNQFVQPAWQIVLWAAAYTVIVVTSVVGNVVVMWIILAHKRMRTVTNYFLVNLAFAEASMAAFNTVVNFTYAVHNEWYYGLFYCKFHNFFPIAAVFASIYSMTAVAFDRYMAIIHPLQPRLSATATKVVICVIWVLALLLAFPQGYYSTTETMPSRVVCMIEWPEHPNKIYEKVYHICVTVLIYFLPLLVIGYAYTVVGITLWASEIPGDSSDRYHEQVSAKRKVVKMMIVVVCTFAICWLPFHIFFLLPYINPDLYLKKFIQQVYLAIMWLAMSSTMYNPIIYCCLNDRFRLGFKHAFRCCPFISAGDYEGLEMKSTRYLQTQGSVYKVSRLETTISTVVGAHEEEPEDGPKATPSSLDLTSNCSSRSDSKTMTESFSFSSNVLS

[17] = target: Mu-type opioid receptor (Homo sapiens) (UniProt P35372); experiment: Displacement of [3H]DAMGO from human recombinant mu opioid receptor expressed in HEK293 cells assessed as remaining radioligand binding at 10 uM after 120 mins by scintillation counting method relative to control; type: cell-based
Chain of Mu-type opioid receptor (Homo sapiens) (P35372 whole entry): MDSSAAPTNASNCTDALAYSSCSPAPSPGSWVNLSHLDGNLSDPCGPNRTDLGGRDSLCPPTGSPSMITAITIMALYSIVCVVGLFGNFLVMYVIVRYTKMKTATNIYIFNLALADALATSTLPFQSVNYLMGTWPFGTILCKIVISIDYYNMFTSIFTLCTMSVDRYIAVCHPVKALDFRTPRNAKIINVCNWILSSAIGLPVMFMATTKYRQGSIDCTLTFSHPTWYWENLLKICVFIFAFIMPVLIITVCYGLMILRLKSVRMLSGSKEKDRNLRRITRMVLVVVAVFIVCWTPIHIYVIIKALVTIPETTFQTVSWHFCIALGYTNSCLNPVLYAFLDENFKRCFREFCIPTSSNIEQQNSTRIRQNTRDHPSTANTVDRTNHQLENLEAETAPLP

[18] = target: Kappa-type opioid receptor (Rattus norvegicus) (UniProt P34975); experiment: Displacement of [3H]U-69593 from rat recombinant kappa opioid receptor expressed in CHO cells assessed as remaining radioligand binding at 10 uM after 60 mins by scintillation counting method relative to control; type: cell-based
Chain of Kappa-type opioid receptor (Rattus norvegicus) (P34975 whole entry): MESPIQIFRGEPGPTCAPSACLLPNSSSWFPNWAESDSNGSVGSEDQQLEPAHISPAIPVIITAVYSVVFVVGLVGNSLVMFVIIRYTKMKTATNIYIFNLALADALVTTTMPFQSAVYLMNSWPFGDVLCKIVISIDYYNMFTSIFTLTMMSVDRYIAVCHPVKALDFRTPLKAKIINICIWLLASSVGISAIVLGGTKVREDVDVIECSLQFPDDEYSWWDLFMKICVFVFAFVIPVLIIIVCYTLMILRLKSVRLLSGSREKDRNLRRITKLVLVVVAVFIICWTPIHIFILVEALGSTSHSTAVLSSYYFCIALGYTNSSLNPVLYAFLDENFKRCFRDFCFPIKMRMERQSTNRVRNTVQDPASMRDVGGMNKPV

[19] = target: 5-hydroxytryptamine receptor 1A (Homo sapiens) (UniProt P08908); experiment: Displacement of [3H]8-OH-DPAT from human recombinant 5HT1A receptor expressed in HEK293 cells assessed as remaining radioligand binding at 10 uM after 60 mins by scintillation counting method relative to control; type: cell-based
[20] = target: Beta-2 adrenergic receptor (Homo sapiens) (UniProt P07550); experiment: Displacement of (-)-[3H]CGP-12177 from human recombinant adrenergic beta2 receptor expressed in CHO cells assessed as remaining radioligand binding at 10 uM after 120 mins by scintillation counting method relative to control; type: cell-based
Chain of Beta-2 adrenergic receptor (Homo sapiens) (P07550 whole entry, looked up): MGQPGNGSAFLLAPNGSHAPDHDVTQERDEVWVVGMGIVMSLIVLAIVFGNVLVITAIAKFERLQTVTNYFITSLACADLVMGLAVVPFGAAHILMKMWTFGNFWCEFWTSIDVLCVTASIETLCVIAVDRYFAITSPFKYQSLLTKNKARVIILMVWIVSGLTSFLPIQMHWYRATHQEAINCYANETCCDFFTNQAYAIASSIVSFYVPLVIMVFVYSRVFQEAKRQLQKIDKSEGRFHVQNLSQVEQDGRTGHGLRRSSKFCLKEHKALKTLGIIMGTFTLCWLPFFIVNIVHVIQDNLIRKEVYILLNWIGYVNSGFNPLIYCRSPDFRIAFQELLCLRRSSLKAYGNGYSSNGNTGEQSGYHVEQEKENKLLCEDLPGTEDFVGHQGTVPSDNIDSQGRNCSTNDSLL

[21] = target: 5-hydroxytryptamine receptor 2A (Homo sapiens) (UniProt P28223); experiment: Displacement of [3H]ketanserin from human recombinant 5HT2A receptor expressed in HEK293 cells assessed as remaining radioligand binding at 10 uM after 60 mins by scintillation counting method relative to control; type: cell-based
Chain of 5-hydroxytryptamine receptor 2A (Homo sapiens) (P28223 whole entry): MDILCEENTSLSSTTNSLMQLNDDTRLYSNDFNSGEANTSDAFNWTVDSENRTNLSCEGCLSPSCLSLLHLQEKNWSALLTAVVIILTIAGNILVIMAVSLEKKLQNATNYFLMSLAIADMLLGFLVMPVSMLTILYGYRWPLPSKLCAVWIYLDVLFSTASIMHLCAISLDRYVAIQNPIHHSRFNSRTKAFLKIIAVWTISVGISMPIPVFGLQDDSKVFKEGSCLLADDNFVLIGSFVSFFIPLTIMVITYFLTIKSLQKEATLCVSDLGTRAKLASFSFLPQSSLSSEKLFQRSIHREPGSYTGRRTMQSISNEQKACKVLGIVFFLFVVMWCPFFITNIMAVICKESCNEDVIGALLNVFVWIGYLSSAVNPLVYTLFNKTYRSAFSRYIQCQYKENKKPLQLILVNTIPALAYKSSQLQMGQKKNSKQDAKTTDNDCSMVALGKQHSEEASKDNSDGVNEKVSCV

efflux ratio at 2 h (MDR1 (human)): 1.3 | inhibition [1]: inactive | Activity (Homo sapiens): > 77% | Activity [2]: > 77% | Activity [3]: > 77% | Ratio [4]: 0.72 | Papp A→B at 2 h [5]: 44.5 ×10⁻⁶ cm/s | Cp(f) (Plasma [6]): 580 nM | Activity [7]: > 77% | Cp(f) (Plasma [8]): 51 nM | IC50 [9]: 0.01 µM | Ratio [10]: 2.7 | Activity [11]: > 77% | bioavailability [12]: 60% | half-life [13]: 0.6 h | clearance [14]: 41.7 mL/min/kg | half-life [15]: 2.8 h | Activity (Rattus norvegicus): > 77% | Activity [16]: > 77% | Activity [17]: > 77% | Activity [18]: > 77% | Activity [19]: > 77% | Activity [20]: > 77% | Activity [21]: > 77%
SMILES: Cn1cnc2ncn(Cc3nc(CCc4ccc(Cl)cc4)no3)c(=O)c21
Activity (Jurkat): > 77%
